# Measurements reported in ChEMBL document CHEMBL1157704, “Potent activity against K562 cells by polyamide-seco-CBI conjugates targeting histone H4 genes” (Bioorg Med Chem, 2010).
# Calls of active or inactive are those of the source.
# Tests used:
# K562 [1] = assay: Effect on INPP5D gene expression in human K562 cells assessed as change in mRNA transcript expression at 10 nM after 48 hrs by DNA microarray analysis relative to control; format: functional
# Procedure, shortened: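 K562 CML cells (b3a2 Bcr-Abl) in standard ATCC-recommended culture, exposed once to 10 nM conjugate and harvested at 48 h. Untreated controls were also collected at 48 h. Transcripts were profiled on Human Gene 1.0 ST whole-genome oligonucleotide arrays, and each treated level was expressed relative to the untreated control, with a cutoff of at least twofold change.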
# K562 [2] = assay: Effect on ARRDC3 gene expression in human K562 cells assessed as change in mRNA transcript expression at 10 nM after 48 hrs by DNA microarray analysis relative to control; format: functional
# Procedure, shortened: (§1)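 Transcripts were profiled on Affymetrix GeneChip Human Gene 1.0 ST arrays in K562 cells treated at 10 nM. Treated cells were collected at 6, 12, 24 and 48 h; untreated controls were collected at 48 h. Transcripts changed at least twofold versus control were scored.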
# [3] = system: histone H4c gene fragment DNA (human); assay: Binding affinity to 5'-AGAAAA-3' sequence of 223 bp human histone H4c gene fragment DNA assessed as DNA alkylating activity at 5 to 100 nM after 15 hrs by PAGE
# K562 [4] = assay: Effect on DIAPH2 gene expression in human K562 cells assessed as change in mRNA transcript expression at 10 nM after 48 hrs by DNA microarray analysis relative to control; format: functional; procedure, shortened: as §1
smiles,measurement,setting,value
CC(=O)Nc1cn(C)c(C(=O)Nc2cn(C)c(C(=O)NCCC(=O)Nc3cn(C)c(C(=O)NCCCC(=O)Nc4cc(C(=O)Nc5cn(C)c(C(=O)Nc6ccc7[nH]c(C(=O)N8CC(CCl)c9c8cc(O)c8ccccc98)cc7c6)n5)n(C)c4)n3)n2)n1 (centres undefined),fold change (FC),K562 [1],>=2
same,fold change (FC),K562 [2],>=2
same,Activity,[3],Active
same,fold change (FC),K562 [4],>=2
